According to ChEMBL document CHEMBL4823270, “A first-in-class anticancer dual HDAC2/FAK inhibitors bearing hydroxamates/benzamides capped by pyridinyl-1,2,4-triazoles” (Eur J Med Chem, 2021):
Active and inactive are the calls of the source. The calls are words filed in the database; no cut-off is given here.

Columns and labels:
[1] = target: Signal transducer and activator of transcription 3 (Homo sapiens) (UniProt P40763); assay: Inhibition of STAT3 activation in human A498 cells measured after 24 hrs by Western blot analysis; format: cell-based
[2] = tested on: CAKI-1; assay: Induction of apoptosis in human CAKI-1 cells at 1.5 uM measured after 24 hrs by Annexin-V/propidium iodide staining based flow cytometry relative to control; format: functional
In short: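 Cells in supplemented medium with 10% FBS at 37 °C, 5% CO2, exposed to 0.75 or 1.5 μM compound, or DMSO as negative control, for 24 h. Apoptosis assessed by annexin V/PI staining per kit instructions, then flow cytometry; apoptotic cell percentage quantified against control.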

[3] = tested on: CAKI-1; assay: Induction of cell cycle arrest in human CAKI-1 cells assessed as accumulation at G2/M phase incubated for 24 hrs by propidium iodide based flow cytometry analysis (reference value: 5.5 %); format: functional
In short: (§1)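 Cells at 1 × 10^5/mL treated with 0.75 or 1.5 μM compound or DMSO (negative control) for 24 h, harvested and washed in PBS. Fixed by dropwise ice-cold 80% ethanol with vortexing, held overnight, washed twice, PI-stained 20 min in the dark. Phase distribution read by flow cytometry.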

[4] = target: T1, Protein deacetylase HDAC6 (Homo sapiens, UniProt Q9UBN7); assay: Inhibition of human full-length recombinant HDAC6 preincubated for 5 mins followed by HDAC substrate addition and further incubated for 45 mins by fluorescence microplate reader assay
T1 sequence (Q9UBN7 whole entry): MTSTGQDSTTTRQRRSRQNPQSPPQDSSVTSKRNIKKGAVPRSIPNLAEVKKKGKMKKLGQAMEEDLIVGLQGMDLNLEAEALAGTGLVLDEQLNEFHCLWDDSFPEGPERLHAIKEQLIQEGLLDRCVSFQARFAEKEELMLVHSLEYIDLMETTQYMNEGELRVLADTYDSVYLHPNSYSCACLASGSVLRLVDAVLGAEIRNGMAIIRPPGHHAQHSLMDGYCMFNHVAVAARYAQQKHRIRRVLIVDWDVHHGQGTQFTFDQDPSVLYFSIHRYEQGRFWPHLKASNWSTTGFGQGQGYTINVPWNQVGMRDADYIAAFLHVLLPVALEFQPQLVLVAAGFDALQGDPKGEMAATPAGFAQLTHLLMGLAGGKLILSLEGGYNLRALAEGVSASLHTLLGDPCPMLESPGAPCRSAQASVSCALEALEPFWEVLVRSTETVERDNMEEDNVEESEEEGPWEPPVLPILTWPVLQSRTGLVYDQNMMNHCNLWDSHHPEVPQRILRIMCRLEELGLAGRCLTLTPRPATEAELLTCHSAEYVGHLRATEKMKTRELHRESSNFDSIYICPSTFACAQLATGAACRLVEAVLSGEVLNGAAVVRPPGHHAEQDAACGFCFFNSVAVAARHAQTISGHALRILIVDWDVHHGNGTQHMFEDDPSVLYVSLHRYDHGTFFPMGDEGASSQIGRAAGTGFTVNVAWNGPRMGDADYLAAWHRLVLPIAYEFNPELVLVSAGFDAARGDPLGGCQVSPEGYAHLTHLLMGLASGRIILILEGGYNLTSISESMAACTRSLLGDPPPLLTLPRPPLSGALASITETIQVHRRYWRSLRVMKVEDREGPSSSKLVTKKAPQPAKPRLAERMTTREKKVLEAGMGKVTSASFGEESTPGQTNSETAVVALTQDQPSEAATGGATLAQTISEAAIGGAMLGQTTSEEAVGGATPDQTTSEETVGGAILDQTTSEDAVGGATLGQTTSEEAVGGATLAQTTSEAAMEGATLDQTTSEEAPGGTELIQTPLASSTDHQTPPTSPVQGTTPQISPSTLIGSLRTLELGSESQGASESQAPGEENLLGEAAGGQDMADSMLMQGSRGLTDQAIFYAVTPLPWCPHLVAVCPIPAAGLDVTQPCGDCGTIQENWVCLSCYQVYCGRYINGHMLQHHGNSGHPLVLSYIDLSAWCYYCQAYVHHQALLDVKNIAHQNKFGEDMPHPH

[5] = target: Focal adhesion kinase 1 (Homo sapiens, UniProt Q05397); assay: Inhibition of FAK (unknown origin) by FRET-based Z'-Lyte assay
In short: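 Recombinant FAK kinase activity measured with the FRET-based Z'-LYTE format; the same platform was used for a kinase panel (FAK, FLT, FRK, IGF-1R, BTK). IC50 values determined.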

[6] = tested on: A498; assay: Growth inhibition of human A498 cells at 10 uM incubated for 24 hrs by MTT assay relative to control; format: functional; conditions: read-out: GI
In short: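 Cells seeded at 1 × 10^4 per well, cultured overnight, then exposed to 10 μM compound or DMSO (negative control) for 24 h. After a PBS wash, MTT (2 mg/ml) was added for 4 h at 37°C and formazan dissolved in DMSO. OD read at 570 nm. Growth inhibition = 1 − (OD treated/OD control); at least three independent experiments.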

[7] = tested on: CAKI-1; assay: Antiproliferative activity against human CAKI-1 cells assessed as cell growth inhibition incubated for 24 hrs by MTT assay; format: functional, cell-based; conditions: CAKI-1, 24 h
[8] = target: Histone deacetylase 2 (Homo sapiens, UniProt Q92769); assay: Inhibition of HDAC2 in human CAKI-1 cells assessed as reduction in HDAC2 expression by Western blot analysis; format: cell-based
In short: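 40 μg protein (Bradford) resolved by SDS-PAGE, transferred to PVDF, blocked 1 h in milk or BSA. Primary antibody overnight, HRP secondary 1 h, ECL detection; β-actin as loading control.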

[9] = tested on: A498; assay: Induction of apoptosis in human A498 cells assessed as activation of caspase-9 measured after 24 hrs by ELISA relative to control; format: functional
[10] = tested on: A498; assay: Induction of cell cycle arrest in human A498 cells assessed as decrease in cell population at G1 phase at 1.5 uM incubated for 24 hrs by propidium iodide based flow cytometry analysis; format: functional; in short: as §1

Chain of Signal transducer and activator of transcription 3 (Homo sapiens) (P40763 whole entry): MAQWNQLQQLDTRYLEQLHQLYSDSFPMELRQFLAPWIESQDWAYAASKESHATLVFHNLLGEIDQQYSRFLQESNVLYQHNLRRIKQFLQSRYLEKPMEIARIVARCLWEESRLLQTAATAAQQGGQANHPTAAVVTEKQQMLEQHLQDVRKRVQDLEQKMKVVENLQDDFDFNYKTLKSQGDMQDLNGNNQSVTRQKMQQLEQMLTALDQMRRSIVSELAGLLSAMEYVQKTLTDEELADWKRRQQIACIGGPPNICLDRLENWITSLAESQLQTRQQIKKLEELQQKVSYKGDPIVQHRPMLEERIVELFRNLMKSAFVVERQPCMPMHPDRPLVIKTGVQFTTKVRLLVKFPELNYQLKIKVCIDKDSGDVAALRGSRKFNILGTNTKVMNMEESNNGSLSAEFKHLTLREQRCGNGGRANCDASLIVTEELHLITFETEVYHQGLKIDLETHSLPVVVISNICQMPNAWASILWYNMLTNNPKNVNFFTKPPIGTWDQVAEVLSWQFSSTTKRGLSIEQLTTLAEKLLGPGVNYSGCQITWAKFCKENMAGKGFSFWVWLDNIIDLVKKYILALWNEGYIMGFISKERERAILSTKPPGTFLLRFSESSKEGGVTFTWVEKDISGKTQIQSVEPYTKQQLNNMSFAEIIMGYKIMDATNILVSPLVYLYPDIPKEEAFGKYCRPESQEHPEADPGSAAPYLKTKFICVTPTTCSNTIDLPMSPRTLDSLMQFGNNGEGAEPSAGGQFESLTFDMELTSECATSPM
Chain of Focal adhesion kinase 1 (Q05397 whole entry): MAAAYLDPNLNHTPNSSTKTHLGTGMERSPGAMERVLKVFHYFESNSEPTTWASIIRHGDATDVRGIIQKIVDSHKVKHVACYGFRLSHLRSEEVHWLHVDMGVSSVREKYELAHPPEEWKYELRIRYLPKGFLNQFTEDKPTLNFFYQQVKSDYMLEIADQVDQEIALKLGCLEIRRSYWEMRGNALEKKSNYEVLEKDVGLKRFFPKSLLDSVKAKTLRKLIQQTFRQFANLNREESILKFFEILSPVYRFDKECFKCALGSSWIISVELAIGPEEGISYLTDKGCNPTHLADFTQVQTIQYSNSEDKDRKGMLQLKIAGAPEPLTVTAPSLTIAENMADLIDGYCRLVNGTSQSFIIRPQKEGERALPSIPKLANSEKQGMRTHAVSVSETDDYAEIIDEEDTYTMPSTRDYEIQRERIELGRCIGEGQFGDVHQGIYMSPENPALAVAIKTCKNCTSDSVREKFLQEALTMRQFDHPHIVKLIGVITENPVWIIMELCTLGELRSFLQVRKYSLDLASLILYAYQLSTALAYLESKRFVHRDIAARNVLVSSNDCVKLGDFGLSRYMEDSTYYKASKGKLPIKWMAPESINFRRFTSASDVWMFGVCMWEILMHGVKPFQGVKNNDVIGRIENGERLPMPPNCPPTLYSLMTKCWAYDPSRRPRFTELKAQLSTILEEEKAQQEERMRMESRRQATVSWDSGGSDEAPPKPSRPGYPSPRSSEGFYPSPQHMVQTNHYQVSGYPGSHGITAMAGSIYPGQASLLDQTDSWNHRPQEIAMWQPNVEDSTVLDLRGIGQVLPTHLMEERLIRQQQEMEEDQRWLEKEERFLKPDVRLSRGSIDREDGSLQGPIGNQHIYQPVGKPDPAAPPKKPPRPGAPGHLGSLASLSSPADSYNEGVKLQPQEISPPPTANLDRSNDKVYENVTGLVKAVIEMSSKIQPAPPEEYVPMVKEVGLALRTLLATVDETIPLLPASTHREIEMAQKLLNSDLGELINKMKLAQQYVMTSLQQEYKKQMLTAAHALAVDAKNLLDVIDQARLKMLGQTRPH
Chain of Histone deacetylase 2 (Q92769 whole entry): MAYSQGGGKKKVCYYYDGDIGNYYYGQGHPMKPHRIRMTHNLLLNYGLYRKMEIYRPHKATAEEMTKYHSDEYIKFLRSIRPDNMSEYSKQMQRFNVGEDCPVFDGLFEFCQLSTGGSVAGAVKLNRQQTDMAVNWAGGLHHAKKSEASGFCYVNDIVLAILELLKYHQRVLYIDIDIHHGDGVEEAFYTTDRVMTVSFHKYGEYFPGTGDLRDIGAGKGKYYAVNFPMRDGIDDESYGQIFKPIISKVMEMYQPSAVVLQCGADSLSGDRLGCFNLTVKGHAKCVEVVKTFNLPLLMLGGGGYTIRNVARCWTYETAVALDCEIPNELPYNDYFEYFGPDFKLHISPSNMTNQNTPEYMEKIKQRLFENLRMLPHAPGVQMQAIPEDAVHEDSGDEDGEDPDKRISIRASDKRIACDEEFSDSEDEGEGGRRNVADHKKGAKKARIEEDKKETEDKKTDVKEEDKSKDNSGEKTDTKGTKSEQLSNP

Cn1c(SCCCCCC(=O)NO)nnc1-c1ccncc1
inhibition [1]: Active | Activity [2]: 37% | Activity [3]: 35% | IC50 [4]: 13900 nM | IC50 [5]: 12.6 nM | inhibition of growth at 10 µM [6]: 99.8% | IC50 [7]: 1230 nM | inhibition [8]: Active | fold change (FC) [9]: 6 | Activity [10]: Active
